Screening results: PubChem, several laboratories
Wee1 degr inh: inhibitors of human Wee1 degradation. actives 1.2% (n = 220,000). HeLa Luc-Wee1K328M stability, luciferase luminescence; 100% = proteasome inhibitor MG132 effect. P30291. reporter increase, % at 5 µM;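 active means activation above the mean of all tested compounds plus 3 SD, set per screening run, cut at about 8.8% in these data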;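 further: cells exposed to compound for 20 h before luminescence read; 0% = DMSO alone and 100% = MG132 at 30 µM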
Runt-SMMHC FRET: inhibitors of human RUNX1 Runt domain binding to CBFb-SMMHC; Q01196+Q13951; Cerulean-Runt/Venus-CBFb-SMMHC FRET ratio 530/480, 1 h; inhibition, % at 20 µM; actives 0.74% (n = 220,000);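 active means mean inhibition across duplicate retests at 20 µM reaching about 50%, limit read from the data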;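 further: 0% = DMSO wells and 100% = wells with excess untagged CBFb-SMMHC; inhibitors lower the FRET ratio by blocking Runt binding to CBFb-SMMHC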
Target sequence (Q01196 whole entry, looked up, the tested form may be a part): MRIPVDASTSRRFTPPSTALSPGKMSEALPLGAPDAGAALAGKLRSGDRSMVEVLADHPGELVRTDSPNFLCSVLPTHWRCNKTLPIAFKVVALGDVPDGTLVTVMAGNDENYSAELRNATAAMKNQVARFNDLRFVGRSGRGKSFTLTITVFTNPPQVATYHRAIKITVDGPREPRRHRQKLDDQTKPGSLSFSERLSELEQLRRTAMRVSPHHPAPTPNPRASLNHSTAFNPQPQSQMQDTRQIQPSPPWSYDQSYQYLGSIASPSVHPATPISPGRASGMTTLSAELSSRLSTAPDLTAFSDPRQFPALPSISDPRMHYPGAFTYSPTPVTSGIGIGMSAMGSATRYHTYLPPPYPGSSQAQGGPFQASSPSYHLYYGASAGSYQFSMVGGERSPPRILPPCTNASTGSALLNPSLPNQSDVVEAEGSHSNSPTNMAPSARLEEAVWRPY
Target sequence (Q13951 whole entry, looked up, the tested form may be a part): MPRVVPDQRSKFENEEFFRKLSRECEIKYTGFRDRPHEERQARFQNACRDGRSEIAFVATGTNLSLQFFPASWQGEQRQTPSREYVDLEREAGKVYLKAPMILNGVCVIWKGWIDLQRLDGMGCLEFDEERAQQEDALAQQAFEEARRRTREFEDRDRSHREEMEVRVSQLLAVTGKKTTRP
Runt-CBFb FRET: inhibitors of human RUNX1 Runt domain binding to CBFb; Cerulean-Runt/Venus-CBFb FRET ratio 530/480, 1 h; inhibition, % at 20 µM; actives 0.46% (n = 220,000); AID 1496;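 active means inhibition over about 50% at 20 µM in the single-dose screen, limit read from the data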;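 further: 0% = DMSO wells and 100% = excess unlabeled CBFb competitor control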
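Measured by: fluorescence energy transfer, 422 nm excitation, 530/480 nm emission; test system: Cerulean-tagged RUNX1 Runt domain (FRET donor) fusion protein; buffer or medium: Tris pH 7.5 buffer with BSA; compound: one dose, 20 µM compound, 1% DMSO; times: two 1 h room-temperature incubations shielded from light; benchmarks: unlabeled CBFb 5 µM, positive control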
RanGTP-Imp inh: inhibitors of RanGTP-importin-beta interaction, primary screen, biochemical, FRET, CFP-Ran, YFP-importin-beta, homogeneous; cell-free CFP-Ran/YFP-importin-beta FRET ratio; inhibition, % (test concentration not listed); actives 1.1% (n = 300,000); AID 2216;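 active means more than half of the replicate wells show a fall in the fluorescence ratio signal beyond about 16%, limit read from the data, passing the limit was not always enough; inconclusive means exactly half of the replicate wells pass the set limit; inactive means fewer than half of replicates pass the limit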;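 further: 0% = DMSO wells and 100% = Ran loaded with GDP instead of GTP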
PHOSPHO1 block: blocks human PHOSPHO1 phosphatase activity | AID 1565 | actives 1.1% (n = 290,000) | inhibition, % at 13.3 µM | recombinant PHOSPHO1, absorbance phosphatase assay; in the data active means inhibition above about 60%
Efa HMGR inh: blocks class II HMG-CoA reductase of Enterococcus faecalis. purified E. faecalis HMGR, NADPH absorbance 340 nm kinetic. actives 0.41% (n = 190,000). inhibition, % at 10 µM;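 active means inhibition above a set limit, the median over all tested compounds plus 3 SD, cut at about 9.5% in these data; inconclusive means no clear call, values can overlap the other calls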;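 further: enzyme runs in reverse so mevalonate oxidation gives rising NADPH absorbance; 0% = complete reaction with DMSO and 100% = background rate lacking mevalonate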
The depositor's hits bear a star; u = inconclusive; x = no result shown. In the library only some 3.4% were active in any assay of this set; here they are far more common.

SMILES	Wee1 degr inh	Runt-SMMHC FRET	Runt-CBFb FRET	RanGTP-Imp inh	PHOSPHO1 block	Efa HMGR inh
COc1cccc2cc(C(C)OC(=O)Nc3ccc(C)cc3)oc12 (centres undefined)	9.1*	-1	1	2	4	-7
COc1ccc(/C(O)=C2/C(=O)C(=O)N(CCN(C)C)C2c2ccccn2)cc1OC (centres undefined)	2	-2	3	23*	28	1
Cc1ccc(C(CC(=O)O)NC(=O)CN2C(=O)c3ccccc3C2=O)cc1 (centres undefined)	x	x	x	70*	28	x
CCCn1c(N)c(N2CCCCC2)c(=O)n(CC(=O)Nc2ccc(OC(F)(F)F)cc2)c1=O	0	3	-1	u	5	-5
CC(C)C(C(=O)O)N1C(=O)/C(=C/C=C/c2ccco2)SC1=S (centres undefined)	-2	12	24	-5	-3	11*
COc1ccc(NC(=O)C/C(C)=N/NC(=O)C(=O)Nc2cccc(Cl)c2C)c(OC)c1	2	10	-6	1	59	-3
CC1CSc2nc3sc4c(c3c(=O)n21)CCCC4 (centres undefined)	0	5	0	4	67*	-3
CCOC(=O)/C(C#N)=C1/C=C(C)NC(c2ccccc2O)=N1	-2	61*	25	3	-3	-3
CC(C)Cn1nc(NC(=O)C2CCCO2)c2cc3ccccc3nc21 (centres undefined)	0	39	21	27*	6	0
Cc1cccn2c(=O)c3cc(C#N)c(=O)n(CC4CCCO4)c3nc12 (centres undefined)	-1	60*	22	x	31	-3
C=CCc1cccc(/C=N/NC(=O)c2ccccc2OC)c1O	8.9*	2	2	39*	-15	-6
CCN(CC)c1ccc(/C=N/NC(=O)c2ccc([N+](=O)[O-])cc2)cc1	2	2	-4	2	16	-1
COc1ccc(CCn2c(=N)c(C(=O)NC3CCCC3)cc3c(=O)n4ccccc4nc32)cc1	x	x	x	-2	12	x
C=C(Cl)COc1ccc2c(CCCC)cc(=O)oc2c1	9.3*	-3	-4	0	-6	-3
O=C(N/N=C\c1cc(Br)ccc1O)c1ccc(S(=O)(=O)N2CCCCC2)cc1	9.1*	-88	-46	2	1	1
CCC(=O)N1N=C(c2cccs2)CC1c1ccco1 (centres undefined)	2	1	2	-5	21	4
COc1ccc(CNC(=O)COC(=O)c2cc(-c3ccc(Cl)s3)nc3ccccc23)cc1	-1	-6	-2	17*	6	-1
CCCCC(=O)Nc1nn(CC)c2nc3c(C)cccc3cc12	x	x	x	37*	36	x
O=C(O)c1cc(-c2ccc(N3CCOCC3)cc2)nn1-c1ccc(F)cc1F	0	1	1	0	-7	-12
CC(=O)c1ccc(OCC(=O)Nc2ccccc2C(=O)NC2CC2)cc1	x	x	x	0	14	x
CCn1c(C)nc2cc(C#N)ccc21	-2	-1	0	2	-83	-2
CCN(C(=O)CCc1nc(-c2ccccc2F)no1)c1cc(OC)ccc1OC	0	0	1	u	-3	-15
Cc1[nH]n(C(C)(C)C)c(=O)c1Sc1ccc(Cl)cc1	0	-2	8	1	74*	0
CC(Oc1ccccc1)c1ccnc2nc(N3CCOCC3)nn12 (centres undefined)	-3	0	0	-2	60*	-2
O=C(NCc1ccccc1C(F)(F)F)C1CC(O)CN1C(=O)Nc1ccccc1 (centres undefined)	x	x	x	5	30	x
SMILES	Wee1 degr inh	Runt-SMMHC FRET	Runt-CBFb FRET	RanGTP-Imp inh	PHOSPHO1 block	Efa HMGR inh
CC1=C(C(=O)OC(C)C)C(C)NC(=O)N1 (centres undefined)	0	4	-2	1	-30	-4
Cn1c2ccccc2c(=O)c2cc(C#Cc3ccccn3)ccc21	x	x	x	147*	10	x
CCOC(=O)C1=CN(CC2CCCO2)C=C(C(=O)OCC)C1c1ccccc1C(F)(F)F (centres undefined)	5	91*	109*	5	48	2
COc1ccc(Cc2nn3c(-c4ccccc4OC)nnc3s2)cc1	-2	0	3	7	38	-7
CC(=NCc1cccc(Cl)c1)c1nc(-c2ccco2)oc1O	9.4*	-2	0	-9	-8	2
CCOC(=O)c1ccc(N2CSC3=C(C#N)C(c4ccc(OC)cc4OC)CC(=O)N3C2)cc1 (centres undefined)	0	28	-29	-7	90*	-1
Cc1ccc(C(=O)n2cnnc2N)cc1	-1	-6	-1	3	-15	-6
Cn1c(COc2ccc(Cl)cc2)nnc1SCc1ncc(-c2ccccc2)o1	-1	0	-3	-1	80*	-1
CC(C)(C)c1cc(C(C)(C)C)cc(S(=O)(=O)CCc2ccccn2)c1	-1	-3	-7	u	-9	x
CCCCn1c(SCC(=O)c2ccc(O)c(O)c2)nc2ccsc2c1=O	-1	2	3	-1	2	-8
CC(=O)c1c(N2CCN(c3ccccc3)CC2)nc(=S)n(-c2ccccc2)c1C	-3	-38	-1	2	10	-3
CC1(C)CC(=O)C/C(=N\NC(=O)C2CC2c2ccccc2)C1 (centres undefined)	2	1	2	0	38	-1
CN1C(=O)C(=O)/C(=C(/O)c2ccc(Br)cc2)C1c1ccccc1F (centres undefined)	x	x	x	1	14	x
O=C(NC1CCCCC1)c1cc(-c2ccccc2O)on1	x	x	x	2	28	x
O=C(NCCCCNC(=O)C1CCCC1)C1CCCC1	-1	2	-1	-1	2	-3
CCN(CC)S(=O)(=O)c1ccc2nc(NC(=O)c3ccco3)sc2c1	9.6*	1	1	0	-10	-3
COc1ccc(C(=O)Nc2cccc3nc(C)ccc23)cc1OC	x	x	x	2	18	x
Cc1ccc2nc3c(cc(C#N)c(=N)n3CC3CCCO3)c(=O)n2c1 (centres undefined)	x	42	11	x	7	x
O=C(NCCCO)Nc1ccc2nc(-c3ccco3)c(-c3ccco3)nc2c1	-1	-321	-250	x	49	-7
Cc1ccc(OCc2nnc(N)s2)cc1C	-1	1	1	-5	37	x
Cc1ccc([N+](=O)[O-])c(-c2n[nH]c(=S)n2-c2cccc(Cl)c2)c1	-1	2	7	-2	88*	x
O=C(NC(=S)N1CCOCC1)c1ccc(F)cc1	x	x	x	-3	-1	x
Cc1sc2ncnc(NCCN3CCOCC3)c2c1C	3	0	0	4	12	-4
Cc1ccc(C(=O)n2c(=S)nc3ccccn32)cc1	6	6	12	1	20	-2
O=C(c1cc(-c2cccc(Cl)c2)nc2ccccc12)N1CCCC1	x	x	x	-2	62*	x
